# Experimental data published in the RNAGym collection of RNA variant scans (doi:10.1126/science.aae0568).
# Fewer inactive variants are shown than the library holds.
# B1: tRNA (parent)
# chain: GUUCCGUUGGCGUAAUGGUAACGCGUCUCCCUCCUAAGGAGAAGACUGCGGGUUCGAGUCCCGUACGGAACG
# Variants of: B1
# Experiment: yeast fitness relative to wild type (ratio to wild type); higher = fitter; tRNA-Arg(CCU), competitive growth, 37 C, YPD
# In short: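 Variants of the tRNA-Arg(CCU) gene, chemically synthesised with a 3% per-site mutation rate at 69 sites, were placed at the native genomic locus in Saccharomyces cerevisiae. The pooled strains were competed in YPD at 37°C for 24 hours in six parallel replicates. Gene amplicons from the start population and from each end population were read by 100-nucleotide paired-end sequencing. Darwinian fitness relative to wild type came from changes in genotype frequencies; genotypes needed ≥ 100 starting reads, and estimates < 0.5 were set to 0.5.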
row,Variant,yeast fitness
1,GUUCCGUUGGCGUAAUGGCAACGAGUCUCCCUCCUAAGGAGAAGACCGCGGGUUCGAGUCCCGUACGGAACG,≤ 0.5
2,GUUCCGUUGGCGUAAUGGCAAGGCGUCUCCCUCGUAAGGAGAAGACUGCGGGUUCGAGUCCCGUACGGAUCG,≤ 0.5
3,GUUCCGUUGGCGUAAUGGCAACGCGUCUCCCUCUUAAGGAGAUGACUGCGGCUUCGAGUCCCGUACGGAACG,≤ 0.5
4,GUUCCGUUGGCGUAAUGGGAAGGCGUCUCCCUCUUAAGGAGAAGACUGCGGGUUCGAGUCCCGUACGCAACG,≤ 0.5
5,GUUCCGUUGGCGUAAUGGCAACGCGUCUCCCUCCUAAGGAGAAGACUGCAGGUUCGAGUCCCGUACGGAACG,0.833
6,GUUCCGUUGGCGUAAUGGCAACGCGUCUCCCUCCGAAGGAGAGGACUGCGGGUUCGAGUCCCGUACGGAACG,0.598
7,GUUCCGUUGGCGUAAUGGCAAAACGUCUCCCUCUUAAGGAGAAGACUGCGGGUUCGCGUCCCGUAUGGCACG,≤ 0.5
8,GUUCCGUUGGCGUAAUGGCAACGUGUCUCCCUCCUAAGGAGAAGACUGCGGGUUCGAGUCCCGUACGGAACG,0.969
9,GUUCCGUUGGCGUAAUGGGAAGGCGUCUCCCUCUUAAGGAGAAGACUGUGGGUUCGAGUCCCGUACGGAACG,≤ 0.5
10,GUUCCGUUGGCGUAAUGGGUACGCGUCUCCCUCCUAAGGAGAAGACUGCGGGUUCGAGUCCCGUACGGAACG,0.955
11,GUUCCGUUGGCGUAAUGGCAACGUGUGUCCCUCCUAACGAGAAGACUGCGGGUUCGUGUACGGUACGGAACG,≤ 0.5
12,GUUCCGUUGGCGUAAUGGCAACGCGUCUCCCUCCUAAGGAGAAGACUGCAGGUUCAAGUCCCGUACGGAACG,0.749
13,GUUCCGUUGGCGUAAUGGCAACGCGUCUCCCUCCUAAGGAGAAGACUGCGGGUUCGAGUCCCGUGCGGAACG,1
14,GUUCCGUUGGCGUAAUGGCAACGCGUCUCCCUCCUAAGGAGAAGAUUGCGGGUUCGAGUCCCGUACGGCACG,0.724
15,GUUCCGUUGGCGUAAUGGCAACGCGUCUCCCUCCUAAGGAGAAGACUGCAGGUUAGAGUCCCGUACGGAACG,≤ 0.5
16,GUUCCGUUGGCGUAAUGGCAACGCGUCUCCCUCCUAAGGAGUAGAUUGCGGGUUGGAGUCCCCUACGGAACG,≤ 0.5
17,GUUCCGUUGGCGUAAUGGCAACGCGUCUCCCUCCUAAGGAGAAGACUGCGGGUUCGAGUCCCGUAUGGAACG,0.855
18,GUUCCGUUGGCGUAAUGGCAACGUGUCUCACUCCUAAGGAGAAGACUGCGGGUUCGAGUCCCGUACGGAACG,0.631
19,GUUCCGUUGGCGUAAUGGCAACGCGUCUCCCUACUCAGGAGAAGACUGCGGGUUUGAGUCCCGUACGGAACG,≤ 0.5
20,GUUCCGUUGGCGUAAUGGCAACGCGUCUCCCUGCUAAGGAGAAGACUGCGGGUUCGGGUCGCGUACGGAACG,≤ 0.5
21,GUUCCGUUGGCGUAAUGGCAACGCGUCUCCCUCCUAAGGAGAAGACUGCGGGUUCGAGUCCCGUACGGGACG,0.788
22,GUUCCGUUGGCGUAAUGGCAACGCGUCUCCCUCCUAAGGAGAAGACUGCGGGUUCGAGUCCCGUACGGCACG,0.991
23,GUUCCGUUGGCGUAAUGGCAACGCGUCUCCCUCCCAAGGAGAAGACUGUGGGUUCGAGUCGCGUACGGAACG,≤ 0.5
24,GUUCCGUUGGCGUAAUGGCAACGCGUGUCUCUCCUAAGGAGAAGACUGCGGGUUCGAGUCCCGUACGGAACG,0.55
25,GUUCCGUUGGCGUAAUGGCAACGCGUCCCCCUCCUAAGGAGAAGACUGAGGGUUCGAGUCCCGUACGGAACG,0.584

row,Variant,yeast fitness
1,GUUCCGUUGGCGUAAUGGCAACGCGUAUCCCUCCUAAGGAGAAGAAUGCGGGUUCGAGUCCCGUACGGACCG,≤ 0.5
2,GUUCCGUUGGCGUAAUGGGAACGCGUCUCCCUCCUAAGGAGAUGACUGCGUGUUCGAGUCCCGUGCGAAACG,≤ 0.5
3,GUUCCGUUGGCGUAAUGGCAACGCGUCUCCCUCCUAAGGAGAAGACUGCGGGCUCGAGUCACGUACGAAACG,≤ 0.5
4,GUUCCGUUGGCGUAAUGGCAACGGGUCUCCCUCCUAUGGAGAAGACUGCGGGUGCGAGUCCCGAACGGAACG,≤ 0.5
5,GUUCCGUUGGCGUAAUGGCAACGCGUCUCCUUGCUAAGGAAAAGACUGGGGGUCCGAGUCCCAUACGGAACG,≤ 0.5
6,GUUCCGUUGGCGUAAUGGCAACGCGUAUCGCUCCUAAGGAGAAGCCUGCGGGUUCGAGUCCCGUACGGAACG,≤ 0.5
7,GUUCCGUUGGCGUAAUGGCAACGCAUCUCCCUCCUAAGGAGAACACAGCGGGUUCGAGUCCCGUACGGAACG,≤ 0.5
8,GUUCCGUUGGCGUAAUGGCAACGCGUCUCCGUCCUAAGGAGAAGACUGCGGGGACGUGUCCCGUACGGAACG,0.653
9,GUUCCGUUGGCGUAAUGGCAACGCGUCUACCUCCUAAGCAGAAGACUGCGGGUUCGGGUCUCGUAUGGAACG,≤ 0.5
10,GUUCCGUUGGCGUAAUGGCAACGCGGCUCCCUCCUAAGGAGAAGACUGCGGGUUCGGGUCCCGUACGGAACG,≤ 0.5
11,GUUCCGUUGGCGUAAUGGCAACGCGUCUCCCUCCUAAGGAGAAGACUGCGGGUUCGAGUCGCGUACGGAACG,0.691
12,GUUCCGUUGGCGUAAUGGCAACGCGUCUCCCUCCUAAGGAGGAGAAUGCGGGUUGGAGUCCCGUACGGAACG,≤ 0.5
13,GUUCCGUUGGCGUAAUGGGAACGCGUCUCCCUCCUAAGGAGUAGACUGCGGGUUCGAGUCCCGUACGGAACG,0.991
14,GUUCCGUUGGCGUAAUGGCAACGCGUCUCCCUGCUAAGGAGAAGACUGCGGGUUCGGGUCGCGUACGGGACG,0.65
15,GUUCCGUUGGCGUAAUGGCAACGCGUCUCCCUCCUAAGGAGAAGACUGCGGGUUCGACUCUCGUAUGGAACG,0.529
16,GUUCCGUUGGCGUAAUGGCAACGCGUCUCCCUCCUAAGGAGAAGACUGCGGGUUCGAGUACCGUACGGAACG,0.547
17,GUUCCGUUGGCGUAAUGGCAACGCGUCUCCGUCCAAAGGAGAAGACUGCGGGUUCGAGUCACGUACGGCACG,0.504
18,GUUCCGUUGGCGUAAUGGCAACGCGUCUCCCUCCUAAGGGGAAGACUACGGGUUCGAGUCCCGUACGGAACG,0.718
19,GUUCCGUUGGCGUAAUGGCAACGCGCAUCGCUCCUAAGGAGAAGACUGCGGGUACAAGUCCCGUACGGAACG,≤ 0.5
20,GUUCCGUUGGCGUAAUGGCAACACGUCUGCCUCCUAAGGAGAAGACUGCGGGUUCGAGUCCCGUACGGAACG,≤ 0.5
21,GUUCCGUUGGCGUAAUGGCAACGCGUCUCCCUCCUAAGGAGAAGACUCCGGGUUCGAGUCCCGUAUGGAACG,0.712
22,GUUCCGUUGGCGUAAUGGCAACGCGUCACCCUCCUAACGAGAACAAUGCGGGUUCGAGUCCCGUACGGAACG,0.572
23,GUUCCGUUGGCGUAAUGGGAACGCGUCUCCCUCCUAGGGAGAAGACUGCGGGUUCGAGUCCCGUUCGGUACG,≤ 0.5
24,GUUCCGUUGGCGUAAUGGCAACGCGUCUCCCUCCUAAGGAGUAGAUUGCGGGUUGGAGUCCCGUACGGAACG,≤ 0.5
25,GUUCCGUUGGCGUAAUGGCAACGCGUCUCCCUCCUAAGGAGAAGACUGCGCGUUCGAGUCCCGUACGGAACG,0.519

row,Variant,yeast fitness
1,GUUCCGUUGGCGUAAUGGCAACGCGUUUCCCUUCUAAGGCGAAGACUGCGGGUUAGAGUCCCGUGCGGAACG,≤ 0.5
2,GUUCCGUUGGCGUAAUGGCAACGCGUCUCCCUCCUAAGGAGAAGACUGCGGGUUCGAGUCCCGUACGGACCG,1.03
3,GUUCCGUUGGCGUAAUGGCAACGCGUCUCCCUCCUAAGGAGAAGACUGCGGGUUCGAGUCCCGUACGGAUCG,0.953
4,GUUCCGUUGGCGUAAUGGGAAUGCGUCUCCCUCCUAAGGAGAAGACUGCGGAUUCGAGUCCCGUACGGAACG,≤ 0.5
5,GUUCCGUUGGCGUAAUGGGAAUGCGUCUCCCUCCUAAGGAGAAGACUGCGGGUUCGAGUCCCGUACGGAUCG,0.746
6,GUUCCGUUGGCGUAAUGGCAACGCGUCUCCCUCCUAAGGAGAAGACUGGGGGUUCGAGUCCCGUACUGAACG,0.599
7,GUUCCGUUGGCGUAAUGGGAACGCGUCUCCCUCCUAAGGAGAUGACUGCGGGUUCGAGUCCCGUAAGGAACG,0.6
8,GUUCCGUUGGCGUAAUGGCAACGCGUGUCCCUCCUAAGGAGAAGAUUGCGGGUUCGAGUCCCGUACGGAACG,0.673
9,GUUCCGUUGGCGUAAUGGCAACGCAUCUCCCUCCUAAGGAGAAGACUGCGGGUUCGAGUCCCGUACGGAACG,0.969
10,GUUCCGUUGGCGUAAUGGCAACGCGUCUCCCUCCUAAGGAGAAGACUACGGGUUCGAGUCCAGUACGGAACG,0.91
11,GUUCCGUUGGCGUAAUGGGAACGCGUCUCCCUCCUAGGGAGAAGACUGCGGGUUCGAGUCCCGUUCGGAACG,0.61
12,GUUCCGUUGGCGUAAUGGCAACGCGUCUCCCUGUUAAGGAGAAGACUGCGGGUACGAGUCCCGUAUGGAACG,0.524
13,GUUCCGUUGGCGUAAUGGCAACGCGUCUCCCUCCUAACGAGAACAAUGCGGGUUCGAGUCCCGUACGGAACG,0.872
14,GUUCCGUUGGCGUAAUGGCAACGCGUCUCCUUGCUAAGGAAAAGACUGGGGGUCCGAGCCCCAUACGGAACG,≤ 0.5
15,GUUCCGUUGGCGUAAUGGGAACGGGUCUCCCUCCUAAGGAGAAGACUGCGGGUUCGAGUCCCGUACGGAACG,0.553
16,GUUCCGUUGGCGUAAUGGCAACGCGUCUCCCUCCUAAGGAGAAGACAGCGGGUUCGCGUCCCGUACGGAACG,≤ 0.5
17,GUUCCGUUGGCGUAAUGGCAACGCCUCUCCCUCCUAAGGAGAAGACUGCGCGUUCGAGUUCCGUACGGUACG,≤ 0.5
18,GUUCCGUUGGCGUAAUGGCAACGCGUCUCCCUCCUAAGGAGAAGACUGCAGGUUAGAGUCCCGUAAGGAACG,0.516
19,GUUCCGUUGGCGUAAUGGCAACGCGUCUCCCUCCUAAGGAGAAGACUGCGGGUUCGGGUCCCGUACGGAACG,0.945
20,GUUCCGUUGGCGUAAUGGCAACGCGUCUCCCUCCUAAGGAGAAGACUGCGGGUUCGCGUCCCGUACGGAACG,0.594
21,GUUCCGUUGGCGUAAUGGCAACGCGUCUCCCUCCUAAGGAGAAGAGUGCGGGUUCGAGUCCCGUGCGGAACG,0.716
22,GUUCCGUUGGCGUAAUGGGUACGCGUGUCCCUCCUGAGGAGAAGACUGCGGGUUCGAGUCCCGUACGGAACG,≤ 0.5
23,GUUCCGUUGGCGUAAUGGGAACGCGUCUCCCUCCUAAGGAGAAGACUGCGGGUUCGAGUCCCGUUCGGAACG,0.99
24,GUUCCGUUGGCGUAAUGGCAACACGUCUCCCUCCUAAAGAGAAGACUGCGGGUUCGAGUCCCGUACGGAACG,0.634
25,GUUCCGUUGGCGUAAUGGCAACGCGUCUCCCUCCUAAGGAGAAGACUGGGGGUUCGAGUCCCGUACGGAACG,1.14
